Test results from ChEMBL document CHEMBL1124826, “Novel prodrugs which are activated to cytotoxic alkylating agents by carboxypeptidase G2” (1990).

How the values were obtained:
Assay type in all cases: functional
Details in all cases: read-out: ID50 (the source's name)
LS174T [1] = experiment: The compound was tested for cytotoxicity against human LS174T,colorectal cell line.
How it was run: (§1)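 JAR and LS174T cells (5×10^4 mL⁻¹, DMEM) exposed to compound at 0.5-800 μM, with no enzyme added. Solutions were freshly made and adjusted to pH 7.4. Dosing was repeated at the same concentration three times, 24 h apart. Duplicates. Viability was counted by hemocytometer 24 h after the last dose, relative to untreated controls.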

LS174T [2] = experiment: The compound along with CPG2 was tested for cytotoxicity against human LS174T,colorectal cell line.
How it was run: as §1, with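 “prodrug” for “compound”, “μM,” for “μM, with no enzyme added. Solutions were”, “apart. CPG2 at 6 units mL⁻¹ final was added with each dose to generate active drug in situ.” for “apart.”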

JAR [3] = experiment: The compound was tested for cytotoxicity against human JAR, choriocarcinoma cell line.; how it was run: as §1
JAR [4] = experiment: The compound along with CPG2 was tested for cytotoxicity against human JAR, choriocarcinoma cell line.
How it was run: as §1, with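 “prodrug” for “compound”, “μM,” for “μM, with no enzyme added. Solutions were”, “apart. CPG2 at 6 units mL⁻¹ final was added with each dose to generate active drug in situ.” for “apart.”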

Compound	IC50 (LS174T [1]) [µM]	IC50 (LS174T [2]) [µM]	IC50 (JAR [3]) [µM]	IC50 (JAR [4]) [µM]
CS(=O)(=O)OCCN(CCOS(C)(=O)=O)c1ccc(C(=O)NC(CCC(=O)O)C(=O)O)cc1 (configuration not stated)	800	65	> 800	60
O=C(O)CCC(NC(=O)c1ccc(N(CCCl)CCCl)cc1)C(=O)O (configuration not stated)	> 800	25	> 800	8
CS(=O)(=O)OCCN(CCCl)c1ccc(C(=O)NC(CCC(=O)O)C(=O)O)cc1 (configuration not stated)	285	10	630	10
